Screening data (PubChem BioAssay)
C2C12 statin – suppression of simvastatin myotoxicity; C2C12 myotubes + simvastatin, ATP luminescence, 48 h; scaled: DMSO 0, geranylgeraniol control 100; rescue of ATP level, % at 7.49 µM; 0.78% of 330,000 active;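 active means mean ATP rescue above about 67%, or every replicate alone reaching that limit, limit read from the data, passing the limit was not always enough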;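 further: myotubes were challenged with 10 µM simvastatin during compound exposure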
A3G deaminase – inhibitors of human APOBEC3G DNA deaminase | inhibition, % at 20 µM | recombinant A3G, ssDNA deamination FAM/TAMRA fluorescence | AID 493012 | 0.28% of 330,000 active | Q9HC16;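 active means inhibition of at least 40% at 20 µM, with no more than 30% in the related APOBEC3A deaminase screen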
Target sequence (Q9HC16 whole entry, looked up): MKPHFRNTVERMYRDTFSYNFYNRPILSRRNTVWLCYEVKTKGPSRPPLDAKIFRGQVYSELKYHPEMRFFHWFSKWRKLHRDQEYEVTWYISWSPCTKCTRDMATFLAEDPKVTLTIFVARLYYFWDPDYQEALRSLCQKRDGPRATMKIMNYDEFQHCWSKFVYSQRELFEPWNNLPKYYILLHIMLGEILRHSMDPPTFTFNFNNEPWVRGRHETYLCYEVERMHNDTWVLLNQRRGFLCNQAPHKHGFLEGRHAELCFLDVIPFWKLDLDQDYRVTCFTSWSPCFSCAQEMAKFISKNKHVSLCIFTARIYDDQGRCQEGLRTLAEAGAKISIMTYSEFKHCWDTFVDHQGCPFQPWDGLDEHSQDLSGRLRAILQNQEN
SUMO Mot1 rescue – blocks SUMOylation pathway, rescuing yeast Mot1-301 growth | S. cerevisiae Mot1-301 growth rescue, ATP luminescence, 38.5C; percent above DMSO median, 100 means doubled | growth rescue, % at 18.8 µM | 1% of 320,000 active;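 active means every valid replicate shows activation above 250% relative to neutral control wells; inactive means the rest, any valid replicate at or below 250%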
ASAP1 GAP inh – blocks human ASAP1-stimulated Arf1 GTP hydrolysis; inhibition, % at 16.5 µM; GDP FP detection; 0.19% of 360,000 active; Q9ULH1; AID 624377; in the data active means inhibition above about 25%
ARFGAP1 inhibitor – inhibitors of rat ARFGAP1; Q62848; Arfgap1-stimulated ARF1 GTP hydrolysis, GDP FP detection; inhibition, % at 16.5 µM; 0.26% of 360,000 active; AID 651572;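 active means inhibition above a per-plate limit, mean inhibition of low control wells plus 3 SD, cut at about 25% in these data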
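Replicates: Single well per compound | Assay system: Truncated rat Arfgap1 GAP domain | Control set: No-Arfgap1 wells (100%) versus DMSO full-reaction wells (0%) | Times: Enzyme reaction 120 min at 25 °C after 20 min preincubation | Reagent: Human ARF1(Δ1-17)-GTP substrate | Measured by: Tracer-displacement fluorescence polarization with EDTA stop, 620/688 nm | Measure: Percent inhibition of Arfgap1-stimulated GTP hydrolysis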
APOBEC3A inh – inhibitors of human APOBEC3A DNA deaminase; P31941; recombinant A3A, FAM/TAMRA ssDNA deamination fluorescence; inhibition, % at 20 µM; 0.41% of 330,000 active;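 active means at least 40% inhibition at 20 µM here, with at most 30% in a related deaminase screen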
Target sequence (P31941 whole entry, looked up): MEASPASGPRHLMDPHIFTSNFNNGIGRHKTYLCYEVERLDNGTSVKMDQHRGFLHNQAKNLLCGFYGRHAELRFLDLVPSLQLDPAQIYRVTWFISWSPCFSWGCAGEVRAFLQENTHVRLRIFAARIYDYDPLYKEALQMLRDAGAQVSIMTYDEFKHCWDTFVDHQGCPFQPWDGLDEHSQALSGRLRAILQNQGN
Each line names hits and unclear results; the compound was inactive in the other large screens. Sampled rows, rich in hits. Any-hit rate of the full collection: about 2.1%.

CCCNC(=O)C[C@@H]1CC[C@@H]2[C@H](COc3ccc(NS(=O)(=O)c4ccccc4C)cc3C(=O)N2C)O1	none (no result: A3G deaminase, SUMO Mot1 rescue, ASAP1 GAP inh, ARFGAP1 inhibitor, APOBEC3A inh)
COc1ccc(C2CC(=O)c3cnc(N)nc3C2)c(OC)c1 (stereo not given)	C2C12 statin 106 (no result: A3G deaminase, SUMO Mot1 rescue, APOBEC3A inh)
CCc1cc[n+](-c2nc([O-])sc2C=O)cc1	C2C12 statin 108
CC1=NN(c2nc(-c3ccc(C)cc3)cs2)C(=O)C1N=Nc1ccc2ccccc2c1 (stereo not given)	none (no result: C2C12 statin)
CNC(=O)CSc1nc2nc(C)cc(C)n2n1	none
C[C@H](CO)N1C[C@H](C)[C@@H](CN(C)Cc2ccccc2F)Oc2ncc(C3=CCCC3)cc2C1=O	none (no result: A3G deaminase, SUMO Mot1 rescue, ASAP1 GAP inh, ARFGAP1 inhibitor, APOBEC3A inh)
NS(=O)(=O)c1ccc(CCNCC(=O)NC2CC2)cc1	none
CN1CCN(c2nc3c(c(=O)n(C)c(=O)n3C)n2Cc2cccc3ccccc23)CC1	C2C12 statin 116
CCC(=O)NC[C@H]1[C@H](c2ccccc2)[C@@H](CO)N1C(=O)C1CCC1	none (no result: A3G deaminase, SUMO Mot1 rescue, ASAP1 GAP inh, ARFGAP1 inhibitor, APOBEC3A inh)
O=C(Cc1ccc(Cl)cc1)NNC1CC(=O)N(c2ccc3ccccc3c2)C1=O (stereo not given)	SUMO Mot1 rescue 289 (no result: C2C12 statin)
CC1=NN(c2nc(-c3ccc(C)cc3)cs2)C(=O)C1N=Nc1ccc(C(N)=O)cc1 (stereo not given)	SUMO Mot1 rescue 441 (no result: C2C12 statin, A3G deaminase, APOBEC3A inh)
O=c1oc2cc(OCc3c(F)c(F)c(F)c(F)c3F)ccc2cc1-c1ccccn1	none (no result: C2C12 statin)
O=C(Nc1nc(-c2ccco2)cs1)c1ccccc1	none
O=C(NCC[C@H]1CC[C@@H](NC(=O)C2CCC2)[C@@H](CO)O1)c1cnccn1	none (no result: A3G deaminase, SUMO Mot1 rescue, ASAP1 GAP inh, ARFGAP1 inhibitor, APOBEC3A inh)
NS(=O)(=O)c1ccc(CCNCC(=O)N2CCC(Cc3ccccc3)CC2)cc1	C2C12 statin 85
CCOC(=O)C1=C(C)C(c2ccccc2O)NC(=O)N1 (stereo not given)	C2C12 statin 87
Cc1cccc(NC(=O)CSc2nnc(CSc3nc(C)cc(C)n3)o2)c1	none
C[C@@H](O)C#Cc1cnc2c(c1)C(=O)N([C@@H](C)CO)C[C@H](C)[C@H](CN(C)C(=O)Cc1ccccn1)O2	none (no result: A3G deaminase, SUMO Mot1 rescue, ASAP1 GAP inh, ARFGAP1 inhibitor, APOBEC3A inh)
Cn1ncc(C#N)c1/N=C/N1CCOCC1	C2C12 statin 117
C[C@H]1CCCCO[C@H](CN(C)C(=O)Nc2ccc(C(F)(F)F)cc2)[C@@H](C)CN([C@@H](C)CO)C(=O)c2cc(NC(=O)Nc3cccc4ccccc34)ccc2O1	none (no result: A3G deaminase, SUMO Mot1 rescue, ASAP1 GAP inh, ARFGAP1 inhibitor, APOBEC3A inh)
C=CCSc1nnc(-c2cc3c(s2)-c2ccccc2CC3)o1	C2C12 statin 146
CN(C)C(CNC(=O)NC1CCCCC1)c1cccnc1 (stereo not given)	C2C12 statin 107
CCCCCCCCn1c2c(c(=N)c3ccccc31)CCC2	none (no result: C2C12 statin, SUMO Mot1 rescue)
Cc1nn(CC(=O)Nc2cccc(O)c2)c(=O)c2ccccc12	none (no result: A3G deaminase, SUMO Mot1 rescue, APOBEC3A inh)
CCN(CC)S(=O)(=O)c1ccc(S(=O)(=O)N(Cc2ccccn2)Cc2ccco2)cc1	none
Cc1ccc(-c2csc(NC(=O)c3ccc(-c4ccccc4)cc3)n2)o1	C2C12 statin 89 (no result: ASAP1 GAP inh, ARFGAP1 inhibitor)
COc1ccc2c(C(=O)CN3CCC(C)CC3)c[nH]c2c1	none
O=C(c1ccc([N+](=O)[O-])cc1)N1C=CC(C(F)(F)F)=NCC1	SUMO Mot1 rescue 346 (no result: C2C12 statin)
COC(=O)C(Cc1ccc(OC(=O)c2ccc(C(F)(F)F)cc2)cc1)N1Cc2ccccc2C1=O (stereo not given)	none (no result: ASAP1 GAP inh, ARFGAP1 inhibitor)
CCOc1ccc(Cc2n[nH]c(=S)n2N)cc1	none (no result: C2C12 statin)
CCOC(=O)c1ccc(Oc2c(C)oc3c(CN4CCN(C)CC4)c(O)ccc3c2=O)cc1	SUMO Mot1 rescue 357 (no result: C2C12 statin)
CC1CCC(C(C)C)C(OCC(O)CN2CCCC(C)C2)C1 (stereo not given)	none (no result: C2C12 statin)
O=S(=O)(c1ccc(S(=O)(=O)N2CCN(C/C=C/c3ccccc3)CC2)cc1)N1CCCC1	SUMO Mot1 rescue 295
